The record followed here is ChEMBL document CHEMBL4422612, “Small Molecule Inhibitor that Stabilizes the Autoinhibited Conformation of the Oncogenic Tyrosine Phosphatase SHP2” (J Med Chem, 2019).

Broadly, the IC50 is the midpoint of a concentration-inhibition curve. As usually defined, the Kd is a measure of binding affinity in units of concentration.

Series [1] deals with NCI-H661. Nature of the series: Induction of apoptosis in human NCI-H661 cells assessed as late apoptotic cells at 20 uM after 24 hrs by Annexin V/FITC-staining based FACS analysis (reference value: 3.5%). Type of series: functional.
In series [2] the target is T1, Tyrosine-protein phosphatase non-receptor type 11 (Homo sapiens, UniProt Q06124).
T1 sequence (Q06124 whole entry): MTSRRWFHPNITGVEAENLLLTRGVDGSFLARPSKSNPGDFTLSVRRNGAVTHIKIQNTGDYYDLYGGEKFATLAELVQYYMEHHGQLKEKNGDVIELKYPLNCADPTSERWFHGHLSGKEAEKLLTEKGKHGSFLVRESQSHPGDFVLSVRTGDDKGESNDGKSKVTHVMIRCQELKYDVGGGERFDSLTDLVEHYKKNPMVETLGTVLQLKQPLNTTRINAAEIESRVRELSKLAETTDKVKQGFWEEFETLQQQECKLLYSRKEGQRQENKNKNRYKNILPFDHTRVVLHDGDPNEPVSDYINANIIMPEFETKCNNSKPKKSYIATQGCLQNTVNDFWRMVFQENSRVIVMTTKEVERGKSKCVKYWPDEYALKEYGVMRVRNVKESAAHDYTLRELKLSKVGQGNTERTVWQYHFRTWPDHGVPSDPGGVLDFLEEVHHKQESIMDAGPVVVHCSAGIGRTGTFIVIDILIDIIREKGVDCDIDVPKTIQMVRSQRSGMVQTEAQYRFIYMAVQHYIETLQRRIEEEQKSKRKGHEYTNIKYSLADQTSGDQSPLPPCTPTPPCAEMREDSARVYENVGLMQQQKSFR
Kind of series: Inhibition of recombinant full length human GST-tagged SHP2 PTP domain using phospho-peptide as substrate pre-incubated for 30 mins before substrate addition and measured after 30 mins.

Series [3] has as its target T1, Tyrosine-protein phosphatase non-receptor type 11. Kind of series: Binding affinity to full length wild type His-tagged SHP2 (unknown origin) by MST assay. A digest of the protocol: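 His-tagged SHP2 (200 nM) in 50 mM Tris-HCl pH 8.0, 10 mM NaCl, 0.005% Tween 20, labelled with red-tris-NTA dye. Mixed 1:1 with a 15-step 2-fold dilution series from 600 µM made in PBS/0.005% Tween 20. MST run at 50% power with red filter; one-site fit gives Kd. Mean ± SD of three experiments.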

In series [4] the test system is NCI-H661. Kind of series: Induction of apoptosis in human NCI-H661 cells assessed as late apoptotic cells at 10 uM after 24 hrs by Annexin V/FITC-staining based FACS analysis (reference value: 3.5%). Type of series: functional. On the technique in general: A flow cytometer gives signals particle by particle.
The test system of series [5] is NCI-H661. Nature of the series: Induction of apoptosis in human NCI-H661 cells assessed as early apoptotic cells at 10 uM after 24 hrs by Annexin V/FITC-staining based FACS analysis (reference value: 5%). Type of series: functional.
Series [6] has as its target Tyrosine-protein phosphatase non-receptor type 6 (Homo sapiens, UniProt P29350). Nature of the series: Inhibition of wild type recombinant human SHP1 using H-Glu-Phe-pTyr-Ala-Glu-Val-Gly-Arg-Ser-Pro-Pro-Asp-Pro-Ala-Lys as substrate preincubated for 30 mins followed by substrate addition and measured after 30 mins by Malachite Green-reagent based assay. In a few lines:
(§1)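 Full-length SHP2 or SHP1 (0.1 µg) preincubated with compound 30 min at room temperature in 25 mM Tris-HCl pH 7.4, 50 mM NaCl, 5 mM DTT, 2.5 mM EDTA. Phospho-peptide substrate added to 50 µM final; 30 min at 30 °C. Released phosphate read by Malachite Green at OD620. IC50 from six concentrations; three experiments.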

The target in series [7] is Tyrosine-protein phosphatase non-receptor type 11 (Homo sapiens, UniProt Q06124, E76K). Kind of series: Inhibition of recombinant full length human GST-tagged SHP2 E76K mutant using phospho-peptide as substrate pre-incubated for 30 mins before substrate addition and measured after 30 mins.
Chain of Tyrosine-protein phosphatase non-receptor type 11 (Homo sapiens, UniProt Q06124, E76K) (Q06124 as listed by the source E76K): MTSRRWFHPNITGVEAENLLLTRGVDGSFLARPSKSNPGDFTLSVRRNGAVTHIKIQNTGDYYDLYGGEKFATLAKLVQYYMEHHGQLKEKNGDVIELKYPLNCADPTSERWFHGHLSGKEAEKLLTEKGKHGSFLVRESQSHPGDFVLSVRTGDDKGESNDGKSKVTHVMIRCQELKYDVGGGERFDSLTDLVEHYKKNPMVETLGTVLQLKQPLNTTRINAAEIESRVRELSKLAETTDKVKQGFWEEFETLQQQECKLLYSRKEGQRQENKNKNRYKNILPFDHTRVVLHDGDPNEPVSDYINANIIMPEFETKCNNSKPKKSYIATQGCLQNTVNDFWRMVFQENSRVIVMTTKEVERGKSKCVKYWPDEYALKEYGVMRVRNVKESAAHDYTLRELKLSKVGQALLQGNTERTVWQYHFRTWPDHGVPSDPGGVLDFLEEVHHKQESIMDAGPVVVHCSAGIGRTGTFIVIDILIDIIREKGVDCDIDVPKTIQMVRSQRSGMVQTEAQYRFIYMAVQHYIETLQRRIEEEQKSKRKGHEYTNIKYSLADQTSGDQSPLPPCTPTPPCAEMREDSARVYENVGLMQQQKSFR
Series [8] concerns NCI-H661. Nature of the series: Induction of apoptosis in human NCI-H661 cells assessed as early apoptotic cells at 20 uM after 24 hrs by Annexin V/FITC-staining based FACS analysis (reference value: 5%). It is filed as functional.
Series [9] concerns NCI-H661. Kind of series: Induction of apoptosis in human NCI-H661 cells assessed as viable cells at 20 uM after 24 hrs by Annexin V/FITC-staining based FACS analysis (reference value: 86.9%). Type of series: functional. Conditions: NCI-H661, 24 h, read-out: Activity.
Series [10] has as its target T1, Tyrosine-protein phosphatase non-receptor type 11. Nature of the series: Inhibition of wild type recombinant human SHP2 using H-Glu-Phe-pTyr-Ala-Glu-Val-Gly-Arg-Ser-Pro-Pro-Asp-Pro-Ala-Lys as substrate preincubated for 30 mins followed by substrate addition and measured after 30 mins by Malachite Green-reagent based assay. A digest of the protocol: as §1
Series [11] deals with NCI-H661. Kind of series: Induction of apoptosis in human NCI-H661 cells assessed as viable cells at 10 uM after 24 hrs by Annexin V/FITC-staining based FACS analysis (reference value: 86.9%). Type of series: functional. Conditions: NCI-H661, 24 h, read-out: Activity.
Series [12] concerns MEF. Nature of the series: Growth inhibition of PTPN11-depleted MEF at 6 uM after 24 to 72 hrs by cell proliferation-based assay. Conditions: mouse. A digest of the protocol: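 Ptpn11 fl/fl and Ptpn11 +/+ MEFs, both Ade-Cre+, infected with adeno-Cre, then given 6 µM compound or DMSO. Growth measured at 24, 48 and 72 h by One Solution proliferation assay. SHP2 loss confirmed by immunoblot. Triplicates from one of three experiments.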

Series [13] has as its system NCI-H661. Nature of the series: Induction of apoptosis in human NCI-H661 cells assessed as necrotic cells at 10 uM after 24 hrs by Annexin V/FITC-staining based FACS analysis (reference value: 4.6%). It is filed as functional.
For series [14], the system named is NCI-H661. Kind of series: Induction of apoptosis in human NCI-H661 cells assessed as necrotic cells at 20 uM after 24 hrs by Annexin V/FITC-staining based FACS analysis (reference value: 4.6%). It is filed as functional.

Chain of Tyrosine-protein phosphatase non-receptor type 6 (P29350 whole entry): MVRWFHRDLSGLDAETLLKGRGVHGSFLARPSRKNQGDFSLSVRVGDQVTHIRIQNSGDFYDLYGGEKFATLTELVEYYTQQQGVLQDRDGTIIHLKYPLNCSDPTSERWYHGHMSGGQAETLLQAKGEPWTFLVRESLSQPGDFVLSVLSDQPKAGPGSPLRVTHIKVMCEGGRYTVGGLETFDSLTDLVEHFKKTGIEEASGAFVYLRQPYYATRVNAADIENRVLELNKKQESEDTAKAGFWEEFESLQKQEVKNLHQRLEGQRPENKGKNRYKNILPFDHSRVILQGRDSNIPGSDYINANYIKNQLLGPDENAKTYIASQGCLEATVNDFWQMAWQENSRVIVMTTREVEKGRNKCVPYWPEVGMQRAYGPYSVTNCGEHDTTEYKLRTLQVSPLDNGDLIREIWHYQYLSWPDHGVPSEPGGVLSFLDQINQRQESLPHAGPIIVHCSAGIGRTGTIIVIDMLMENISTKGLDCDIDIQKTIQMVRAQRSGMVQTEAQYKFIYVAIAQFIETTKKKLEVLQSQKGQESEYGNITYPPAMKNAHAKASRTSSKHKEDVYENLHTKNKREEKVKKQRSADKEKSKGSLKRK

On to `CCOc1cc(O)c(C(=O)/C=C/c2ccc(Cl)cc2Cl)cc1CN1CCC=C(n2c(=O)[nH]c3ccccc32)C1`, for which the Activity in series [1] is listed as 21%; in [4], 7.3%; in series [5], 9.7%; in [8] it was 12.6%; in [12], “Non-Toxic”; in [13], 6.2%. Also, the Activity in series [14] came to 8.9%. The IC50 was determined as 20.9 µM in series [2], 72.7 µM in series [6], 7.67 µM in series [7] and 9.8 µM in series [10]. In series [3], this compound displayed a Kd of 69 µM. In series [9], the viability at 20 µM was 57.6%. Moreover, the viability at 10 µM in series [11] turned out to be 76.8%.
